High-throughput results as filed in PubChem.
This is a sample that favours compounds with a hit; in the whole collection about 1.8% have one here.
CHRM5 PAM = potentiates acetylcholine response at human M5 receptor; P08912; CHO-K1 hM5, Fluo-8 calcium, ACh EC20 PAM; 0% = ACh EC20, 100% = ACh EC100; activation, % at 3 µM; 360,000 tested, 0.3% active;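 active = activation above the run cutoff, the mean activation of all test compounds plus 3 SD, cut at about 18% in these data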
Target sequence (P08912 whole entry, looked up): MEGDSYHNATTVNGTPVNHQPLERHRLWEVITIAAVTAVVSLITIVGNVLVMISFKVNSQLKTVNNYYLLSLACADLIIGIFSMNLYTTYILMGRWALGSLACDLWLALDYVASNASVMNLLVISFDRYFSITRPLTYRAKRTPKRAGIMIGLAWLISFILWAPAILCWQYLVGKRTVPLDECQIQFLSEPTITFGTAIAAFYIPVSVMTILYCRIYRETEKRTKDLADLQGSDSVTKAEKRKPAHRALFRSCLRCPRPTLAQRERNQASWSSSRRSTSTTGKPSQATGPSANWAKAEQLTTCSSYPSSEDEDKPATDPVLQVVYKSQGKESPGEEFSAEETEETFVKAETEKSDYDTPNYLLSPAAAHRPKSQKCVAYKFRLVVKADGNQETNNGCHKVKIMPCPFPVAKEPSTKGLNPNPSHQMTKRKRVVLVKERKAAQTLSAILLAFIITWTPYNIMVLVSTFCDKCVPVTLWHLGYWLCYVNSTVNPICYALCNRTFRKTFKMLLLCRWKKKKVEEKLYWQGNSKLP
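System: CHO-K1 hM5 cells. Reagent: acetylcholine, EC20 level. Compound dosing: single dose, 3 µM nominal final test concentration. Timing: Post-acetylcholine fluorescence recording 140 s. Detection: Fluo-8 calcium fluorescence. Read-out: % activation, ACh-normalized. Benchmarks: ACh EC20 and EC100 wells. Repeats: singlicate, one well per test compound.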
M5 antag = CHRM5 antagonism in calcium assay | 360,000 tested, 0.59% active | AID 624040 | CHO-hM5 cells, Fluo-8 calcium fluorescence, ACh EC80 | inhibition, % at 3 µM;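 active = inhibition above a per-plate cutoff, the mean of that plate's test compounds plus 3 SD, cut at about 27% in these data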
CHRM5 agonist = agonists of human muscarinic M5 receptor (CHRM5) | CHO-K1 hM5 cells, Fluo-8 calcium fluorescence; 0% DMSO wells, 100% maximal acetylcholine response | P08912 | activation, % at 3 µM | 360,000 tested, 0.19% active;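 active = activation above the run's mean over test compounds plus 3 SD, cut at about 23% in these data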;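 note: signal is peak over basal fluorescence ratio across the kinetic read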
M4 antag = antagonists of human muscarinic M4 receptor (CHRM4); inhibition, % at 3 µM; 360,000 tested, 0.73% active; P08173; AID 624125; CHO-hM4 cells, ACh EC80, Fluo-8 calcium fluorescence;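 active = inhibition above its plate's cutoff, the mean inhibition of sample wells plus 3 SD, cut at about 27% in these data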
M4 PAM = CHRM4 positive allosteric modulation; P08173; CHO-K1 hM4/Gqi5, Fluo-8 calcium fluorescence, ACh EC20; 0% = ACh EC20, 100% = maximal ACh; activation, % at 3 µM; 360,000 tested, 0.4% active; AID 624126;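 active = activation above its plate's cutoff, the mean activation of sample wells plus 3 SD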
M4 ag = CHRM4 agonism in calcium assay. P08173. CHO-K1 hM4/Gqi5, Fluo-8 calcium fluorescence; vehicle 0%, full acetylcholine response 100%. activation, % at 3 µM. 360,000 tested, 0.14% active;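 active = activation above the run mean over all test wells plus 3 SD, cut at about 32% in these data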;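 note: peak over basal fluorescence ratio per well then scaled between controls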
Numbers stand for hits; i = inactive.

SMILES	CHRM5 PAM	M5 antag	CHRM5 agonist	M4 antag	M4 PAM	M4 ag
CC(C)NC(=O)CN1CCN(C(=O)c2ccc3oc(CCCc4ccccc4)nc3c2)CC1	i	i	i	i	23	i
COc1cccc(C(c2nnnn2-c2c(C)cccc2C)N2CCN(C/C=C/c3ccccc3)CC2)c1OC (stereo unspecified)	i	i	i	i	i	i
CN(C)c1ccc(-c2csc(C(O)c3cccc(Cl)c3)n2)cc1 (stereo unspecified)	i	i	i	i	i	47
O=C(Nc1ccccc1Br)C1CCN(S(=O)(=O)c2cccs2)CC1	i	i	i	i	i	i
COCCCN(C(=S)NC(=O)c1ccc(C(C)(C)C)cc1)c1c(N)n(Cc2ccccc2)c(=O)[nH]c1=O	i	i	i	i	27	i
c1ccc(Cn2c[n+](Cc3ccccc3)c3ccccc32)cc1	i	i	i	i	i	i
COC(=O)[C@@]1(Cc2ccc(OC)cc2)[C@@H]2C(=CC(=O)[C@H]2CC(=O)C(=O)N2CCCC2)CN1C(=O)c1ccccc1	18.7	i	i	i	i	i
COC(=O)[C@H](Cc1ccccc1)NC(=O)NCCc1ccc(S(N)(=O)=O)cc1	i	i	i	i	i	i
CCN1/C(=C/c2ccc3cc(C)cc(C)c3[n+]2CC)Sc2cc(C)ccc21	i	31	i	i	i	i
Cc1cc(NC(=O)CSc2nc(-c3ccccc3)c(C#N)c(=O)[nH]2)no1	i	i	i	i	21	i
CCN(c1ccccc1)S(=O)(=O)c1ccc(Cl)nc1	i	i	i	i	i	i
Cc1ccc(C(=O)N2CCN(Cc3ccc4c(c3)OCO4)CC2)cc1[N+](=O)[O-]	i	i	i	i	i	i
CCCCn1nnnc1C(c1cccs1)N1CCN(C/C=C/c2ccccc2)CC1 (stereo unspecified)	i	i	i	i	i	i
CCOc1ccc(/C=N/OCC(=O)Nc2ccc3c(c2)OCO3)cc1	i	i	i	i	i	i
COc1ccc(CN2CCN(C(=O)CC(C)C)CC2)c2ccccc12	42	i	i	i	i	i
Cc1cnc(NC(=O)CSc2nnc(-c3ccncc3)n2C2CCCCC2)s1	i	i	i	i	33	i
c1cc2c(cc1C1=NNC(=NC3CC3)SC1)OCCO2	i	100	i	i	i	i
COc1ccc(NC(=O)CSc2nnnn2C)c([N+](=O)[O-])c1	i	31.8	i	i	i	i
COc1ccc(NC(=O)C2CCN(S(C)(=O)=O)CC2)c(OC)c1	i	i	i	i	i	i
O=C(c1cccs1)N1CCN(C23CC4CC(CC(C4)C2)C3)CC1	i	i	i	40.0	i	i
CCCC#CCN1CCN(C23CC4CC(CC(C4)C2)C3)CC1	i	i	i	28	i	i
OC(CC#CCN1CCOCC1)(c1ccccc1)c1ccccc1	i	i	i	i	i	i
COc1cc(C(=O)NC2CC(C)(C)Cc3c2cnn3-c2ccccc2)cc(OC)c1OC (stereo unspecified)	i	i	i	i	i	i
Cc1ccc(C(=O)/C=C/Nc2cccc(O)c2)cc1	34.8	i	i	i	i	i
CC1CN(C(=O)CCC(=O)N2CCCCC2)c2ccccc2O1 (stereo unspecified)	i	i	i	i	i	i
SMILES	CHRM5 PAM	M5 antag	CHRM5 agonist	M4 antag	M4 PAM	M4 ag
CC(N)=Nc1ccc([N+](=O)[O-])cc1	i	i	i	i	i	i
COc1ccc(CN(CCNC(=O)CCCCC(=O)NCCN(Cc2ccc(OC)cc2)C(C)C)C(C)C)cc1	i	47.7	i	82.3	i	i
Cc1ccc2nc(-c3ccc(N)cc3)sc2c1	i	i	i	i	13	i
COc1cccc(NC(=O)Nc2ccc3nsnc3c2)c1	i	54	i	i	i	i
Cc1occc1-c1nnc(SCC(=O)Nc2nc(C(C)(C)C)cs2)o1	i	29.6	i	i	i	i
CN1CCC(=O)N(CCOc2ccccc2)CC1	20	i	i	i	i	i
COc1ccc2c(c1)[nH]c1c(N3CCSCC3)ncnc12	i	i	i	i	i	i
COc1ccc(/C=C2\SC(=O)N(CC(=O)NCCC(C)C)C2=O)cc1OC	19	i	i	i	i	i
COc1ccc(-n2nnc3c(SC(C(C)=O)C(=O)N(C)C)ncnc32)cc1 (stereo unspecified)	i	i	i	i	i	i
C=CCN(CC=C)C(=O)CN1C(=O)NC(c2ccccc2)(c2ccccc2)C1=O	i	i	i	i	17.8	i
CC(C)c1ccc(-n2c(-c3ccccc3)c[n+]3c2CCc2ccccc2-3)cc1	i	28.9	i	28.9	i	i
CN(CCN1CCOCC1)C(=O)CC1C(=O)NCCN1Cc1ccccc1C(F)(F)F (stereo unspecified)	i	i	i	i	19	i
COc1ccc(NS(=O)(=O)c2ccc(C(=O)N3CCC(C)CC3)cc2)cc1	i	i	39.2	i	i	i
CCCCCCn1c2c(c(=N)c3c1CCC3)CCC2	i	i	i	i	i	i
O=c1cc2c(nn1Cc1cccc(Cl)c1)-c1ccccc1CC2	i	i	i	i	i	i
COc1cccc(CNC(=O)C(C)n2ccc3cc(S(=O)(=O)N4CCCCCC4)ccc32)c1 (stereo unspecified)	i	i	i	i	i	i
O=C(O)C1c2ccccc2C(=O)N(Cc2ccc(F)cc2)C1c1ccncc1 (stereo unspecified)	27	i	i	i	i	i
C=CCSC1=C(C#N)C(c2ccccc2Cl)C(C(=O)c2cccs2)C(O)(C(F)(F)F)N1 (stereo unspecified)	i	27.4	i	i	i	i
Cc1ccc(C)c(S(=O)(=O)N2CCCOC2CNC(=O)C(=O)NCCc2ccccc2)c1 (stereo unspecified)	i	i	i	i	i	i
CCc1c(C)sc(NC(=O)C2CC2c2ccccc2)c1C(N)=O (stereo unspecified)	i	i	i	27	i	i
CC(=O)Nc1ccc(C(=O)OCC(=O)Nc2ccc(N3CCOCC3)cc2)cc1	i	i	i	i	i	i
O=C1C=CC(=Nc2ccc3c(c2)Cc2cc(F)ccc2-3)O1	i	i	i	i	i	i
Cc1cccc(-n2c(CNC(=O)c3ccc(S(=O)(=O)N4CCCCC4)cc3)n[nH]c2=S)c1	i	i	i	i	i	i
Cc1c(C(=O)N2CCN(c3ccccn3)CC2)oc2c1C(=O)CC(C)(C)C2	i	i	i	i	i	i
CCCCOc1ccc(C(=O)O)cc1	i	i	i	i	i	i
